From ChEMBL document CHEMBL5214999, “Identification and Optimization of a Ligand-Efficient Benzoazepinone Bromodomain and Extra Terminal (BET) Family Acetyl-Lysine Mimetic into the Oral Candidate Quality Molecule I-BET432” (J Med Chem, 2022)
pIC50, pKd: −log10 of the molar value. Values after ≈ are worked out from the molar mass of the structure shown.

Key:
[1] = Half-life in Wistar Han rat at 3 mg/kg, po or 1 mg/kg, iv measured upto 24 hrs by LC-MS/MS analysis; assay type: ADME, organism-based; conditions: in vivo
In short: (§1)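 Male Wistar Han rats and beagle dogs were dosed iv as a 1 h infusion in DMSO with 10% (w/v) Kleptose HPB in saline (2%:98% or 5%:95% v/v). Oral doses were given in 1% (w/v) methylcellulose (400 cps) aqueous suspension. Oral values are means of n = 3 and iv values n = 1 unless otherwise noted.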

[2] = Intrinsic clearance in dog hepatocytes incubated upto 45 mins by LC-MS/MS analysis; assay type: ADME, cell-based, Canis lupus familiaris, Hepatocyte; conditions: 0.75 h
[3] = Unbound clearance in Beagle dog blood at 1.5 mg/kg, po or 0.5 mg/kg, iv measured upto 24 hrs by LC-MS/MS analysis; assay type: ADME, organism-based, Canis lupus familiaris; conditions: in vivo; in short: as §1
[4] = Unbound clearance in Wistar Han rat blood at 3 mg/kg, po or 1 mg/kg, iv measured upto 24 hrs by LC-MS/MS analysis; assay type: ADME, organism-based; conditions: in vivo; in short: as §1
[5] = Solubility of the compound at pH 6.5 in fast state simulated intestinal fluid incubated for 16 hrs by HPLC analysis; assay type: physicochemical; conditions: fasted state simulated intestinal fluid
[6] = target: T1, Transcription intermediary factor 1-alpha (Homo sapiens, UniProt O15164); assay: Binding affinity to human TRIM24 bromodomain by BROMOscan method
T1 sequence (O15164 whole entry): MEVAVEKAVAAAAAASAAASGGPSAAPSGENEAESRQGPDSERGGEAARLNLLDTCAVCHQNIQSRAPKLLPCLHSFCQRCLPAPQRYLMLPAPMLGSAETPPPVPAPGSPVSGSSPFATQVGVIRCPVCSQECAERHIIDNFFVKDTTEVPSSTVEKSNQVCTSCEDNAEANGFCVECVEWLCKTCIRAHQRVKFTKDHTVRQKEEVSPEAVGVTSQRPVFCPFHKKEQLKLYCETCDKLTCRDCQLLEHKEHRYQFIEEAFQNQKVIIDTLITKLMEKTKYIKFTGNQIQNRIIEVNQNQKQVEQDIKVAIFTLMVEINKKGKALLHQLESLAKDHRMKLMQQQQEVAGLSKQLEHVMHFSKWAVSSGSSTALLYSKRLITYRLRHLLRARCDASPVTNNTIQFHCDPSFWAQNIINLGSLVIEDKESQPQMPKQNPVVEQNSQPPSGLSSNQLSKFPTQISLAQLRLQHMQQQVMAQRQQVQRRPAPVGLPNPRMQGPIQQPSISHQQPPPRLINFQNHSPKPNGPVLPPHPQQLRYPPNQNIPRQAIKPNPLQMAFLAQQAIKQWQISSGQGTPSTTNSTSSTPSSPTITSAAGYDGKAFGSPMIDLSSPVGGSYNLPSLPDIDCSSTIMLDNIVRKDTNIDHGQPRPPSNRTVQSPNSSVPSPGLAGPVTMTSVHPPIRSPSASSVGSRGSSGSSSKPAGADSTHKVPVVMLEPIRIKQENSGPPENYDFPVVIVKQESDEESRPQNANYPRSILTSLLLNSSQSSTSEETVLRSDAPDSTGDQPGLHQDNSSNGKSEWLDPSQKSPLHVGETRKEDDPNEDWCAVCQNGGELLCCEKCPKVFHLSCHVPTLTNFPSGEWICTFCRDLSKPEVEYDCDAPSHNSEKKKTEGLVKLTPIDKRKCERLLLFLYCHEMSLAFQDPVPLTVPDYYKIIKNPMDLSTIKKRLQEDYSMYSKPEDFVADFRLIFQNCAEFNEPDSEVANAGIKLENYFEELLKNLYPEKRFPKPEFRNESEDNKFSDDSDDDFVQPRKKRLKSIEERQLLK

[7] = target: T2, Bromodomain-containing protein 4 (Homo sapiens, UniProt O60885); assay: Inhibition of BRD4 BD2 (unknown origin) measured by TR-FRET assay
Cytochrome P450 3A4 = Cytochrome P450 3A4 (Homo sapiens, UniProt P08684); assay: Inhibition of CYP3A4 (unknown origin); assay type: ADME
Sequence of Cytochrome P450 3A4 (P08684 whole entry): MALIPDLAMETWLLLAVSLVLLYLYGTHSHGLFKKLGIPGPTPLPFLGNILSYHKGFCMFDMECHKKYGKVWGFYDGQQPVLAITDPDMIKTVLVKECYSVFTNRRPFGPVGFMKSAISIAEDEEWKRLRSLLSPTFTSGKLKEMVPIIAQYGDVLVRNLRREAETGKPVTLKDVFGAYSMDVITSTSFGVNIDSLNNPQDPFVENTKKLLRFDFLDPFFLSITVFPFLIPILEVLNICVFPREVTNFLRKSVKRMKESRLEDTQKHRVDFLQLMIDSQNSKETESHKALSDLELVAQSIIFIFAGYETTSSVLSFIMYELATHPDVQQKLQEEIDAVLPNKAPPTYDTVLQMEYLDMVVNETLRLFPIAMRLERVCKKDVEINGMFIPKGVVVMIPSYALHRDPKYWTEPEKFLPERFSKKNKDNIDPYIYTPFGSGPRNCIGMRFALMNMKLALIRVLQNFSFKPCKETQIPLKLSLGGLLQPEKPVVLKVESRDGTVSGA

[8] = Clearance in Wistar Han rat blood at 3 mg/kg, po or 1 mg/kg, iv measured upto 24 hrs by LC-MS/MS analysis; assay type: ADME, organism-based; conditions: whole blood; in short: as §1
[9] = Oral bioavailability in Wistar Han rat at 3 mg/kg measured upto 24 hrs by LC-MS/MS analysis; assay type: ADME, organism-based; conditions: in vivo; in short: as §1
[10] = Artificial membrane permeability of the compound; assay type: ADME; conditions: PAMPA; read-out: permeability
[11] = Clearance in Beagle dog blood at 1.5 mg/kg, po or 0.5 mg/kg, iv measured upto 24 hrs by LC-MS/MS analysis; assay type: ADME, organism-based, Canis lupus familiaris; conditions: whole blood; in short: as §1
[12] = Oral bioavailability in Beagle dog at 1.5 mg/kg measured upto 24 hrs by LC-MS/MS analysis; assay type: ADME, organism-based, Canis lupus familiaris; conditions: in vivo; in short: as §1
[13] = Unbound volume of distribution at steady state in Beagle dog at 1.5 mg/kg, po or 0.5 mg/kg, iv measured upto 24 hrs by LC-MS/MS analysis; assay type: ADME, organism-based, Canis lupus familiaris; conditions: in vivo; in short: as §1
[14] = Lipophilicity, logD of compound at pH 7.4 by Chromatography; assay type: physicochemical; conditions: buffer
[15] = Unbound fraction in Beagle dog at 1.5 mg/kg, po or 0.5 mg/kg, iv measured upto 24 hrs by LC-MS/MS analysis; assay type: ADME, organism-based, Canis lupus familiaris; conditions: in vivo
C-C motif chemokine 2 = C-C motif chemokine 2 (Homo sapiens, UniProt P13500); assay: Inhibition of MCP-1 in LPS-stimulated human whole blood incubate for 24 hrs by immuno assay; assay type: tissue-based
Sequence of C-C motif chemokine 2 (P13500 whole entry): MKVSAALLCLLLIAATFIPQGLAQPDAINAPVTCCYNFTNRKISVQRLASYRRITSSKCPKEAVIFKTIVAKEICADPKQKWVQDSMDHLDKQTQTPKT

[16] = Stability of compound in simulated gastric fluid assessed as half-life at pH 6 to 10 in presence of hydrogen peroxide; assay type: ADME
In short: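 The compound was held at 40 °C in pH 10 medium, pH 6 medium and simulated gastric fluid, each with and without hydrogen peroxide as oxidant, and degradation was monitored.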

[17] = Volume of distribution at steady state in Beagle dog at 1.5 mg/kg, po or 0.5 mg/kg, iv measured upto 24 hrs by LC-MS/MS analysis; assay type: ADME, organism-based, Canis lupus familiaris; conditions: in vivo, read-out: Vdss; in short: as §1
[18] = Intrinsic clearance in rat hepatocytes after 60 mins by LC-MS/MS analysis; assay type: ADME, cell-based, Hepatocyte; conditions: 1 h
[19] = Half-life in Beagle dog at 1.5 mg/kg, po or 0.5 mg/kg, iv measured upto 24 hrs by LC-MS/MS analysis; assay type: ADME, organism-based, Canis lupus familiaris; conditions: in vivo; in short: as §1
[20] = Unbound volume of distribution at steady state in Wistar Han rat at 3 mg/kg, po or 1 mg/kg, iv measured upto 24 hrs by LC-MS/MS analysis; assay type: ADME, organism-based; conditions: in vivo; in short: as §1
[21] = Volume of distribution at steady state in Wistar Han rat at 3 mg/kg, po or 1 mg/kg, iv measured upto 24 hrs by LC-MS/MS analysis; assay type: ADME, organism-based; conditions: in vivo, read-out: Vdss; in short: as §1
[22] = Unbound fraction in Wistar Han rat at 3 mg/kg, po or 1 mg/kg, iv measured upto 24 hrs by LC-MS/MS analysis; assay type: ADME, organism-based; conditions: in vivo
[23] = target: Voltage-gated inwardly rectifying potassium channel KCNH2 (Homo sapiens, UniProt Q12809); assay: Inhibition of hERG; assay type: toxicity
Sequence of Voltage-gated inwardly rectifying potassium channel KCNH2 (Q12809 whole entry): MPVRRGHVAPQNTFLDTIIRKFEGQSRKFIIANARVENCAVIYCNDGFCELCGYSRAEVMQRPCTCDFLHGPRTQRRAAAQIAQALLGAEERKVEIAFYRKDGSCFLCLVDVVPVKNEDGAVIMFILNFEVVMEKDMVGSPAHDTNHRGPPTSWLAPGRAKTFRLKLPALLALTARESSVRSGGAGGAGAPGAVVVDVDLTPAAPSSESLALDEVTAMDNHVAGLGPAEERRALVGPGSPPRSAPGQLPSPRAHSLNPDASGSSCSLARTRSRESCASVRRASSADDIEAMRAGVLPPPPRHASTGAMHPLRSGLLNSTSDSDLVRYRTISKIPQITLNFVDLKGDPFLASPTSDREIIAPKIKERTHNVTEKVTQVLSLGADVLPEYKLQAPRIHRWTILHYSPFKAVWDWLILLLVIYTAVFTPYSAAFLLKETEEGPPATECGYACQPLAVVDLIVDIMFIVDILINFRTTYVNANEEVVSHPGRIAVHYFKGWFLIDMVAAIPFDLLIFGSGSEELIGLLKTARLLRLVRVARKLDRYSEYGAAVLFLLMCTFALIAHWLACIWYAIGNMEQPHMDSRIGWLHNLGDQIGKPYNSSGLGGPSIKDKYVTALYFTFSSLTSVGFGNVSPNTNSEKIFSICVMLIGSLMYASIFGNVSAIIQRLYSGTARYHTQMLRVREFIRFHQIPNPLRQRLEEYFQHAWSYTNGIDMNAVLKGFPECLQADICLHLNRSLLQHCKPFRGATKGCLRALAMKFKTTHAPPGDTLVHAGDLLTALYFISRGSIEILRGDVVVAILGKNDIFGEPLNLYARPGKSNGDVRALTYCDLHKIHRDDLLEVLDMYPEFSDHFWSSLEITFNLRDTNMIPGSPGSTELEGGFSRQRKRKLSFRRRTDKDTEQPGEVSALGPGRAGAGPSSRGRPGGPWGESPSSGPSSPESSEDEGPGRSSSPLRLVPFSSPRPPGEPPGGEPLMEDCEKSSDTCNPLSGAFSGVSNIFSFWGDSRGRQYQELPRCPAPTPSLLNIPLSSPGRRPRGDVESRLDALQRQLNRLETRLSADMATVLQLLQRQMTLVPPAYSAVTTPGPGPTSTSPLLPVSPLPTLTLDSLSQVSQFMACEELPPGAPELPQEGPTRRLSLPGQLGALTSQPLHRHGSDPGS

[24] = target: T2, Bromodomain-containing protein 4; assay: Inhibition of BRD4 BD1 (unknown origin) measured by TR-FRET assay
[25] = Intrinsic clearance in human hepatocytes measured after 120 mins by LC-MS/MS analysis; assay type: ADME, cell-based, Hepatocyte; conditions: 2 h
[26] = Volume of distribution at steady state in Wistar Han rat at 2.9 mg/kg, po or 2.1 mg/kg, iv measured upto 24 hrs by LC-MS/MS analysis; assay type: ADME, organism-based; conditions: in vivo, read-out: Vdss; in short: as §1
[27] = Oral bioavailability in Wistar Han rat at 2.9 mg/kg measured upto 24 hrs by LC-MS/MS analysis; assay type: ADME, organism-based; conditions: in vivo; in short: as §1
[28] = Clearance in Wistar Han rat blood at 2.9 mg/kg, po or 2.1 mg/kg, iv measured upto 24 hrs by LC-MS/MS analysis; assay type: ADME, organism-based; conditions: whole blood; in short: as §1
[29] = Half-life in Wistar Han rat at 2.9 mg/kg, po or 2.1 mg/kg, iv measured upto 24 hrs by LC-MS/MS analysis; assay type: ADME, organism-based; conditions: in vivo; in short: as §1
[30] = Solubility of the compound in saline by CLND method; assay type: physicochemical

| Compound | CLH [2] [mL/min/g] | solubility at 16 h [5] [µg/mL] | pIC50 [7] | pIC50 (Cytochrome P450 3A4) | Papp [10] [×10⁻⁶ cm/s] | chromatographic logD [14] | pIC50 (C-C motif chemokine 2) | CLH [18] [mL/min/g] | pIC50 [23] | pIC50 [24] | CLH [25] [mL/min/g] | further results |
| --- | --- | --- | --- | --- | --- | --- | --- | --- | --- | --- | --- | --- |
| C[C@H]1C(=O)N(C)C=C(c2cnn(C)c2)c2cc([C@@H](O)CO)ccc21 | < 0.65 | > 1000 | 7.20 | < 4.40 | 3.1 | 1.3 | 7.40 | < 0.8 | < 4.30 | 7.50 | < 0.45 | half-life [1]: 44.4 min; CL free [3]: 60 mL/min/kg; CL free [4]: 38 mL/min/kg; pKd [6]: 5.90; clearance [8]: 26 mL/min/kg; bioavailability [9]: 67%; clearance [11]: 28 mL/min/kg; bioavailability [12]: 79%; Vduss [13]: 5.7 L/kg; Fu [15]: 0.47; half-life [16]: > 41.7 days; Vd [17]: 2.7 L/kg; half-life [19]: 84 min; Vduss [20]: 1.9 L/kg; Vd [21]: 1.3 L/kg; Fu [22]: 0.68 |
| C[C@H]1C(=O)N(C)C=C(c2cn[nH]c2)c2cc([C@@H](O)CO)ccc21 |  | 417 (≈ 1330 µM) | 7.40 |  | 0.7 | 0.9 | 7.50 | < 0.8 |  | 7.60 | < 0.45 | Vd [26]: 1.5 L/kg; bioavailability [27]: 13%; clearance [28]: 37 mL/min/kg; half-life [29]: 45.6 min |
| COc1cc2c(cc1OC)[C@@H](C)C(=O)N(C)C=C2 | 2.64 | > 1000 | 6.20 | < 4.40 | 89 | 3.4 |  | 6.35 | < 4.30 | 6.80 | < 0.45 | solubility kinetic [30]: ≥ 139 µg/mL |
